From PubChem BioAssay AID504769 (Southern Research Specialized Biocontainment Screening …, 2011)

Tested on: Bladder 5637 cells viability, CellTiter-Glo, 72 h
Assay: cytotoxicity in 5637 bladder cells, dose response, cytotoxicity control for bacterial capsule biogenesis inhibitors, cell-based, set 2 (AID 504769)
In short: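 Measured by: CellTiter-Glo luminescence for cell viability; Material: bladder carcinoma 5637 cell line; Compound: Eight-point series, 300 µM down to 2.3 µM; Timing: 72 h compound exposure; Benchmarks: Hyamine toxic control, untreated cell control.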

Compound	CC50 [µM]
O=C(Nc1nc2ccccc2s1)c1cccnc1	129
O=C(Nc1nc2c(F)cc(F)cc2s1)c1ccccc1	30.9
O=C(Nc1nc2c(F)cccc2s1)c1ccccn1	2.56
O=C(Nc1nc2ccc(F)cc2s1)c1ccccn1	3.32
O=C(Nc1nc2c(Cl)cc(Cl)cc2s1)c1ccccn1	3.55
Cc1cc(C)c2nc(NC(=O)c3ccccn3)sc2c1	6.19
O=C(Nc1nc2c(F)cc(F)cc2s1)c1ccncc1	71.8
O=C(Nc1nc2ccccc2s1)c1ccncc1	104
